Assay results as given in ChEMBL document CHEMBL1759925, “Rapidly photoactivatable ATP probes for specific labeling of tropomyosin within the actomyosin protein complex” (Bioorg Med Chem Lett, 2011).
The source made the active and inactive calls.

Experiments:
Gallus gallus [1] = organism: Gallus gallus; assay: Binding affinity to chicken skeletal muscle tropomyosin within actomyosin protein complex at 125 uM after 1 hr followed by 10 mins irradiation with UVA by chemiluminescent assay using avidin-horseradish peroxidase conjugate in presence of 1 mM of calcium chloride
Outline: (§1)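 Actomyosin (3.9 µg) was incubated with photoaffinity ATP probe for 1 h in 30 mM Tris–HCl (pH 7.2), 5 mM MgCl₂ and 1 mM CaCl₂, with no EGTA. Samples were then irradiated at 360 nm, separated by 10% SDS–PAGE and blotted to PVDF. Labeled bands were detected by chemiluminescence with avidin-HRP conjugate.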

Gallus gallus [2] = organism: Gallus gallus; assay: Binding affinity to chicken skeletal muscle actomyosin at 125 uM after 1 hr followed by 10 mins irradiation with UVA by chemiluminescent method using avidin-horseradish peroxidase conjugate in presence of 1 mM of calcium chloride; outline: as §1
Gallus gallus [3] = organism: Gallus gallus; assay: Binding affinity to chicken skeletal muscle actin within actomyosin protein complex at 125 uM after 1 hr followed by 10 mins irradiation with UVA by chemiluminescent method using avidin-horseradish peroxidase conjugate in presence of 1 mM of calcium chloride; outline: as §1
Gallus gallus [4] = organism: Gallus gallus; assay: Binding affinity to chicken skeletal muscle tropomyosin within actomyosin protein complex at 125 uM after 1 hr followed by 10 mins irradiation with UVA by chemiluminescent assay using avidin-horseradish peroxidase conjugate; format: tissue-based; conditions: Muscle tissue
Outline: (§2)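 Actomyosin (3.9 µg) was incubated for 1 h with photoaffinity ATP probe in 30 mM Tris–HCl (pH 7.2), 5 mM MgCl₂ and 1 mM EGTA, then irradiated with 360 nm light. Photoproducts were resolved on 10% SDS–PAGE, transferred to PVDF, and labeled proteins visualized by chemiluminescence using avidin-HRP conjugate.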

Gallus gallus [5] = organism: Gallus gallus; assay: Binding affinity to chicken skeletal muscle tropomyosin within actomyosin protein complex at 125 uM after 1 hr followed by 10 mins irradiation with UVA by Western blot analysis; format: tissue-based; conditions: Muscle tissue; outline: as §2
Gallus gallus [6] = organism: Gallus gallus; assay: Binding affinity to chicken skeletal muscle tropomyosin within actomyosin protein complex at 125 uM after 1 hr followed by 10 mins irradiation with UVA by SDS-PAGE analysis using coomassie brilliant blue staining; format: tissue-based; conditions: Muscle tissue
Gallus gallus [7] = organism: Gallus gallus; assay: Binding affinity to chicken skeletal muscle myosin within actomyosin protein complex at 125 uM after 1 hr followed by 10 mins irradiation with UVA by chemiluminescent method using avidin-horseradish peroxidase conjugate in presence of 1 mM of calcium chloride; outline: as §1

Measured: Activity

Nc1ncnc2c1ncn2[C@@H]1O[C@H](COP(=O)(O)OP(=O)(O)OP(=O)(O)NCc2ccc(C3(C(F)(F)F)N=N3)cc2)[C@@H](O)[C@H]1O
active: all assays above

Nc1ncnc2c1ncn2[C@@H]1O[C@H](COP(=O)(O)OP(=O)(O)OP(=O)(O)NCc2ccc(C3(C(F)(F)F)N=N3)cc2OCCOCCOCCNC(=O)CCCC[C@@H]2SC[C@@H]3NC(=O)N[C@@H]32)[C@@H](O)[C@H]1O
active: Gallus gallus [4] | Gallus gallus [6]
